Laboratory results reported in ChEMBL document CHEMBL3259780, “3-Substituted-N-(4-hydroxynaphthalen-1-yl)arylsulfonamides as a novel class of selective Mcl-1 inhibitors: structure-based design, synthesis, SAR, and biological evaluation” (J Med Chem, 2014).
The source made the active and inactive calls. The rule behind the calls is not given here.

Legend:
MV4-11 = experiment: Cytotoxicity against human MV4-11 cells assessed as intracellular ATP level after 3 days by CellTiterGlo assay; format: functional, cell-based
Method in brief: (§1)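 Cells in RPMI 1640 with 10% FBS, plated at 0.5 × 10^6 cells/well and exposed to a range of compound concentrations for 3 days. Viability is read as intracellular ATP by CellTiter-Glo luminescence. Growth is expressed as percent of DMSO-treated cells, and IC50 is obtained by nonlinear regression.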

K562 = experiment: Cytotoxicity against human K562 cells assessed as intracellular ATP level after 3 days by CellTiterGlo assay; format: functional, cell-based; method in brief: as §1
HL-60 [1] = experiment: Cytotoxicity against human HL60 cells assessed as intracellular ATP level after 3 days by CellTiterGlo assay; format: functional, cell-based; method in brief: as §1
Bcl-2-like protein 1 = Bcl-2-like protein 1 (Homo sapiens, UniProt Q07817); experiment: Displacement of Flu-BID/FAM-BID from His-tagged BCLX-L (1 to 209) (unknown origin) expressed in Escherichia coli BL21(DE3) after 3 hrs by fluorescence polarization assay
Bcl-2-like protein 1, sequence (Q07817 whole entry): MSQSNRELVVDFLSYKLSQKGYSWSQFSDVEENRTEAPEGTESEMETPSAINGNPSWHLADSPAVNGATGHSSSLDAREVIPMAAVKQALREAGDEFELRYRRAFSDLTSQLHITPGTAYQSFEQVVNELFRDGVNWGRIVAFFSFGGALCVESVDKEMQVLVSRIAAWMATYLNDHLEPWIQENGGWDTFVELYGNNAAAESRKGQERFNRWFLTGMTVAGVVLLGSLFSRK

[2] = target: T1, Apoptosis regulator Bcl-2 (Homo sapiens, UniProt P10415); experiment: Displacement of Flu-BID/FAM-BID from His-tagged BCL2 (1 to 202) (unknown origin) expressed in Escherichia coli BL21(DE3) after 3 hrs by fluorescence polarization assay
T1 sequence (P10415 whole entry): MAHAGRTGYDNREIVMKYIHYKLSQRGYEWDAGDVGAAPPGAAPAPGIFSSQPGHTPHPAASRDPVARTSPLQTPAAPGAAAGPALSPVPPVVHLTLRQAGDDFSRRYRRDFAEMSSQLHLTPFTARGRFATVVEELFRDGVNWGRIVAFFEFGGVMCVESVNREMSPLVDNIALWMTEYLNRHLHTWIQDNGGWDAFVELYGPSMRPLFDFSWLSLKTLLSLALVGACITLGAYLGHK

[3] = target: T2, Induced myeloid leukemia cell differentiation protein Mcl-1 (Homo sapiens, UniProt Q07820); experiment: Binding affinity to His-tagged MCL1 (171 to 327) (unknown origin) expressed in Escherichia coli BL21(DE3) assessed as inhibition of MCL1-N-terminal biotin-labeled BIM BH3 peptide interaction after 30 mins by surface plasmon resonance analysis
T2 sequence (Q07820 whole entry): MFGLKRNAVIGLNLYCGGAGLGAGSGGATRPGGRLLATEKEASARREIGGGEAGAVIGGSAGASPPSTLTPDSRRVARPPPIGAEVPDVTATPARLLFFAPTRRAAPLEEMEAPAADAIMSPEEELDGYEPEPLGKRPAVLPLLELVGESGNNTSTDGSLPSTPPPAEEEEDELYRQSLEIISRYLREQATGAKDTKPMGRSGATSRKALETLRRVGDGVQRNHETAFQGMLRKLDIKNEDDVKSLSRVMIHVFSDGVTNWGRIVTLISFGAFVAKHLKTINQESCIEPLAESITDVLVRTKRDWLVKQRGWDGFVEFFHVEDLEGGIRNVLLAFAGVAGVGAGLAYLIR

[4] = target: T2, Induced myeloid leukemia cell differentiation protein Mcl-1; experiment: Displacement of Flu-BID/FAM-BID from His-tagged MCL1 (171 to 327) (unknown origin) expressed in Escherichia coli BL21(DE3) after 3 hrs by fluorescence polarization assay
[5] = target: Induced myeloid leukemia cell differentiation protein Mcl-1 homolog (Mus musculus) (UniProt P97287); experiment: Inhibition of MCL1 in BAX/BAK double knock out MEF assessed as induction of cell death at 16 uM after 15 hrs by propidium iodide staining-based flow cytometric analysis relative to control
Induced myeloid leukemia cell differentiation protein Mcl-1 homolog (Mus musculus), sequence (P97287 whole entry): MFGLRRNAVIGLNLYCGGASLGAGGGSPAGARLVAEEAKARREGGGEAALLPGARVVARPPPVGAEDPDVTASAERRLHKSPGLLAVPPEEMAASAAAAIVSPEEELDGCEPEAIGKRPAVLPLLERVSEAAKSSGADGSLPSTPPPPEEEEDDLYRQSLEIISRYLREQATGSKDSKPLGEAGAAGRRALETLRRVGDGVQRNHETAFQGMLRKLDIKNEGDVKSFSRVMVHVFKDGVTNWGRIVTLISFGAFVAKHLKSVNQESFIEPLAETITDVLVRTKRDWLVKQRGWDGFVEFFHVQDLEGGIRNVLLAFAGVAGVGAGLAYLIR
Method in brief: (§2)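 Wild-type and Bax/Bak double-knockout MEFs were grown in DMEM with 10% FBS, seeded at 0.5 × 10^6 cells/well and allowed to adhere. Cells were exposed to increasing concentrations for 15 h, harvested, washed in PBS and stained with 0.025 mg/mL propidium iodide. PI-positive percentage was measured by flow cytometry. Mean ± SEM, with unpaired t test.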

[6] = target: T1, Apoptosis regulator Bcl-2; experiment: Inhibition of BCL2 (unknown origin) overexpressed in E-mu-myc transgenic mouse lymphoma cells assessed as induction of cell death after 15 to 18 hrs by flow cytometric analysis; format: cell-based
Method in brief: (§3)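 Eμ-myc transgenic mouse lymphoma cells retrovirally transduced to overexpress Mcl-1 or Bcl-2, seeded at 0.5 × 10^6 cells/well. Cells were treated at varying concentrations for 15–18 h and stained with violet LIVE/DEAD fixable dead-cell dye. Percent stained (dead) cells was measured by flow cytometry. Means ± SEM from 3–7 independent experiments.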

HL-60 [7] = experiment: Induction of apoptosis in human HL60 cells assessed as caspase-3 activation at 2.5 uM […] by DEVD-AFC-based fluorometric assay; format: functional, cell-based
HL-60 [8] = experiment: Induction of apoptosis in human HL60 cells assessed as caspase-3 activation after 20 hrs by DEVD-AFC-based fluorometric assay; format: functional, cell-based
Method in brief: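 HL-60 cells were seeded at 0.5 × 10^6 cells/well and exposed to graded compound concentrations for 20 h. Caspase-3 activity was measured by fluorometric kit assay with DEVD-AFC substrate. Results are expressed as fold change over DMSO-treated cells.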

HL-60 [9] = experiment: Induction of apoptosis in human HL60 cells after 20 hrs by annexin V-FITC and propidium iodide staining-based flow cytometric analysis; format: functional, cell-based
Method in brief: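 HL-60 cells at 0.5 × 10^6 cells/well were exposed to compounds at several concentrations for 20 h, then washed in PBS and stained with annexin-V FITC plus PI. Flow cytometry was run within 1 h. Annexin+/PI− counts as early apoptosis and double positive as late. Some runs included a 1 h pretreatment with 100 μM Z-VAD-FMK.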

[10] = target: Induced myeloid leukemia cell differentiation protein Mcl-1 homolog (Mus musculus) (UniProt P97287); experiment: Inhibition of MCL1 in wild-type MEF assessed as induction of BAX/BAK-dependent cell death after 15 hrs by propidium iodide staining-based flow cytometric analysis; method in brief: as §2
[11] = target: Induced myeloid leukemia cell differentiation protein Mcl-1 homolog (Mus musculus) (UniProt P97287); experiment: Inhibition of MCL1 in wild-type MEF assessed as induction of BAX/BAK-dependent cell death at 16 uM after 15 hrs by propidium iodide staining-based flow cytometric analysis relative to control
Method in brief: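 Wild-type and Bax/Bak double-knockout MEFs grown in DMEM with 10% FBS, seeded at 0.5 × 10^6 cells/well and left to adhere. Exposed 15 h to compound, harvested, PBS-washed, stained with 0.025 mg/mL propidium iodide. PI-positive percentage by flow cytometry; significance by unpaired t test.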

Homo sapiens = species on record: Homo sapiens; experiment: Selectivity ratio of Ki for His-tagged BCL2 (1 to 202) (unknown origin) to Ki for His-tagged MCL1 (171 to 327) (unknown origin)
Method in brief: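 Buffer 100 mM potassium phosphate pH 7.5 with bovine gamma globulin, azide and 0.01% Triton X-100; 3 h at room temperature. IC50 fitted, then converted to Ki.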

[12] = target: T2, Induced myeloid leukemia cell differentiation protein Mcl-1; experiment: Inhibition of FITC-labeled MCL1 (unknown origin) after 5 mins by fluorescence polarization assay
[13] = target: T2, Induced myeloid leukemia cell differentiation protein Mcl-1; experiment: Inhibition of MCL1 (unknown origin) overexpressed in E-mu-myc transgenic mouse lymphoma cells assessed as induction of cell death at 0.1 to 10 uM after 15 to 18 hrs by flow cytometric analysis; format: cell-based; method in brief: as §3
[14] = target: T1, Apoptosis regulator Bcl-2; conditions: lymphoma, 0.1 to 10 uM

SMILES	IC50 [3]	Ki [4]	further results
O=C(O)CSc1cc(NS(=O)(=O)c2ccc(-c3ccccc3)cc2)c2ccccc2c1O	2.03 µM		Activity (MV4-11): Dose-dependent effect; Activity (K562): Dose-dependent effect; Activity (HL-60 [1]): Dose-dependent effect; Ki (Bcl-2-like protein 1): 8.05 µM; Ki [2]: 8.82 µM
COc1ccc(S(=O)(=O)Nc2cc(SCC(=O)O)c(O)c3ccccc23)cc1	7.17 µM	9.31 µM	
O=S(=O)(Nc1cc(SCc2nnn[nH]2)c(O)c2ccccc12)c1ccc(Br)cc1	1.5 µM	1.01 µM	Activity (MV4-11): Dose-dependent effect; Activity (K562): Dose-dependent effect; Activity (HL-60 [1]): Dose-dependent effect
CCc1ccc(S(=O)(=O)Nc2cc(SCC(=O)O)c(O)c3ccccc23)cc1	8.68 µM		
O=C(O)CSc1cc(NS(=O)(=O)c2cccc(-c3ccccc3)c2)c2ccccc2c1O	2.31 µM		Activity (MV4-11): Dose-dependent effect; Activity (K562): Dose-dependent effect; Activity (HL-60 [1]): Dose-dependent effect; Ki (Bcl-2-like protein 1): 15.1 µM; Ki [2]: 7.85 µM
CS(=O)(=O)Nc1cc(SCC(=O)O)c(O)c2ccccc12	> 100 µM	74.9 µM	
O=C(O)CSc1cc(NC(=O)Cc2ccccc2)c2ccccc2c1O	63.8 µM	59.4 µM	
O=C(O)CSc1cc(NS(=O)(=O)c2ccc(Oc3ccccc3)cc2)c2ccccc2c1O			inhibition [5]: 23%; inhibition [6]: inactive; Activity (HL-60 [7]): Active; Activity (HL-60 [8]): Dose-dependent effect; Activity (MV4-11): Dose-dependent effect; Activity (K562): Dose-dependent effect; Activity (HL-60 [1]): Dose-dependent effect; Activity (HL-60 [9]): Dose-dependent effect; Ki (Bcl-2-like protein 1): 10.6 µM; inhibition [10]: Dose-dependent effect; Ki [2]: 7.56 µM; inhibition [11]: 61%
O=S(=O)(Nc1cc(SCc2nnn[nH]2)c(O)c2ccccc12)c1ccc(Oc2ccccc2)cc1		0.21 µM	Activity (MV4-11): Dose-dependent effect; Activity (K562): Dose-dependent effect; Activity (HL-60 [1]): Dose-dependent effect; Activity (HL-60 [9]): Dose-dependent effect
O=C(O)CSc1cc(CNS(=O)(=O)c2ccccc2)c2ccccc2c1O	30.2 µM	64.8 µM	
O=C(O)CSc1cc(NS(=O)(=O)c2ccccc2Br)c2ccccc2c1O	6.18 µM		
O=C(O)CSc1cc(NS(=O)(=O)c2cccc(Br)c2)c2ccccc2c1O	9.68 µM		
CC(C)(C)c1ccc(S(=O)(=O)Nc2cc(SCC(=O)O)c(O)c3ccccc23)cc1	8.73 µM		
COc1c(I)cc(C=O)c2ccccc12			Ratio Ki (Homo sapiens): 16; Ki (Bcl-2-like protein 1): > 15 µM
COC(=O)CSc1cc(NS(=O)(=O)c2ccc(Br)cc2)c2ccccc2c1O	14.9 µM		Activity (MV4-11): Dose-dependent effect; Activity (K562): Dose-dependent effect; Activity (HL-60 [1]): Dose-dependent effect
CC(=O)Oc1c(SCC(=O)O)cc(NS(=O)(=O)c2ccc(Br)cc2)c2ccccc12	26.8 µM	34 µM	
O=S(=O)(Nc1ccc(O)c2ccccc12)c1ccccc1		> 27 µM	
O=C(O)CSc1cc(NS(=O)(=O)c2cc3ccccc3s2)c2ccccc2c1O	7.5 µM		
O=C(O)CSc1cc(NS(=O)(=O)c2ccc(Br)cc2)c2ccccc2c1O	2.4 µM		Activity (MV4-11): Dose-dependent effect; Activity (K562): Dose-dependent effect; Activity (HL-60 [1]): Dose-dependent effect; Ki (Bcl-2-like protein 1): 33 µM; Ki [2]: 23.8 µM
CC(C)c1ccc(S(=O)(=O)Nc2cc(SCC(=O)O)c(O)c3ccccc23)cc1	4 µM		
Cc1cs/c(=N\C2CCCCC2)n1/N=C/c1ccc(O)c(O)c1O			IC50 [12]: 4.72 µM; IC50 (Bcl-2-like protein 1): > 50 µM
COC(=O)CSc1cc(NS(=O)(=O)c2ccc(Br)cc2)c2ccccc2c1OC	> 100 µM	> 27 µM	inhibition [6]: inactive; Activity (MV4-11): Dose-dependent effect; IC50 (MV4-11; MV4-11, 72 h): > 50 µM; Activity (K562): Dose-dependent effect; IC50 (K562; K562, 72 h): > 50 µM; Activity (HL-60 [1]): Dose-dependent effect; IC50 (HL-60 [1]; HL-60, 72 h): > 50 µM

SMILES	IC50 [3]	Ki [4]	further results
O=C(O)CSc1cc(NS(=O)(=O)c2ccc(Oc3ccc(F)cc3)cc2)c2ccccc2c1O	0.9 µM	0.29 µM	
O=C(O)CSc1cc(NS(=O)(=O)c2ccccc2)c2ccccc2c1O	12.6 µM		
COc1c(CCCCO)cc(NS(=O)(=O)c2ccc(Br)cc2)c2ccccc12	> 100 µM	> 27 µM	
NC(=O)CSc1cc(NS(=O)(=O)c2ccc(Br)cc2)c2ccccc2c1O	3.87 µM		
O=C(O)CSc1cc(NS(=O)(=O)c2ccc(-c3ccc(Cl)cc3)cc2)c2ccccc2c1O	0.88 µM		inhibition [6]: inactive; Activity (MV4-11): Dose-dependent effect; Activity (K562): Dose-dependent effect; Activity (HL-60 [1]): Dose-dependent effect; Ki [2]: 6.11 µM
O=S(=O)(Nc1cc(CCCO)c(O)c2ccccc12)c1ccc(Br)cc1	11 µM	3.79 µM	
COc1c(SCC(=O)O)cc(NS(=O)(=O)c2ccc(-c3ccccc3)cc2)c2ccccc12	> 100 µM	20 µM	
COc1c(SCC(N)=O)cc(NS(=O)(=O)c2ccc(Br)cc2)c2ccccc12	> 100 µM	> 27 µM	
COc1c(SCC(=O)O)cc(NS(=O)(=O)c2cccc(-c3ccccc3)c2)c2ccccc12	58.4 µM	24.2 µM	
O=C(O)CCSc1cc(NS(=O)(=O)c2ccc3ccccc3c2)c2ccccc2c1O	5.03 µM		
O=C(O)CSc1cc(NS(=O)(=O)c2ccccc2-c2ccccc2)c2ccccc2c1O	9.9 µM		Ki (Bcl-2-like protein 1): 48.2 µM; Ki [2]: 23.8 µM
O=C(O)CCSc1cc(NS(=O)(=O)c2cccc3ccccc23)c2ccccc2c1O	64.9 µM	> 27 µM	
O=C(O)CSc1cc(NS(=O)(=O)c2ccc(Cl)cc2)c2ccccc2c1O	2.7 µM		
CC1(C)CCC(c2ccc(Cl)cc2)=C(CN2CCN(c3ccc(C(=O)NS(=O)(=O)c4ccc(N[C@H](CCN5CCOCC5)CSc5ccccc5)c(S(=O)(=O)C(F)(F)F)c4)cc3)CC2)C1			inhibition [13]: inactive; inhibition [14]: Active
O=C(O)CSc1cc(NS(=O)(=O)Cc2ccc(Cl)cc2)c2ccccc2c1O	9.59 µM		
CCCCSc1cc(NS(=O)(=O)c2ccc(Br)cc2)c2ccccc2c1O		> 27 µM	
O=S(=O)(Nc1cc(CCCCO)c(O)c2ccccc12)c1ccc(Br)cc1	19.7 µM		
O=C(O)CSc1cc(NS(=O)(=O)c2ccc(-c3ccc(F)cc3F)cc2)c2ccccc2c1O	0.92 µM	0.24 µM	
O=C(O)CSc1cc(NC(=O)c2ccc(Br)cc2)c2ccccc2c1O	45.1 µM		
O=C(O)CSc1cc(NS(=O)(=O)c2ccc(Br)cc2)ccc1O	> 100 µM	283 µM	
O=C(O)CSc1cc(NS(=O)(=O)c2ccc(F)cc2)c2ccccc2c1O	5.01 µM		
O=C(O)CSc1cc(NS(=O)(=O)N2CCN(c3ccccc3)CC2)c2ccccc2c1O	16.2 µM	2.22 µM	
